# In ChEMBL document CHEMBL4270546, “A novel Anti-Cancer Stem Cells compound optimized from the natural symplostatin 4 scaffold inhibits Wnt/β-catenin signaling pathway” (Eur J Med Chem, 2018):
# The source made the active and inactive calls. The calls are words filed in the database; no cut-off is given here.
# What was measured:
# MCF7 = test: Antiproliferative activity against human MCF7 cells after 48 hrs by MTT assay; type: functional, cell-based; conditions: MCF7, 48 h
# MDA-MB-231 = test: Antiproliferative activity against human MDA-MB-231 cells after 48 hrs by MTT assay; type: functional, cell-based; conditions: MDA-MB-231, 48 h
# 4T1 = test: Antiproliferative activity against mouse 4T1 cells after 48 hrs by MTT assay; type: functional, cell-based; conditions: 4T1, 48 h
# PANC-1 = test: Antiproliferative activity against human PANC1 cells after 48 hrs by MTT assay; type: functional, cell-based; conditions: PANC-1, 48 h
# A549 = test: Antiproliferative activity against human A549 cells after 48 hrs by MTT assay; type: functional, cell-based; conditions: A549, 48 h
# A-375 [1] = test: Inhibition of colony formation in human A375 cells at 0.125 to 0.25 uM after 7 days by crystal violet staining based assay; type: functional, cell-based
# Outline: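 Clonogenic long-term growth assay: A375 or B16F10 cells grown under continuous compound exposure for 7 days, then colonies quantified; mean ± sd, n = 3, two-way ANOVA.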
# A-375 [2] = test: Induction of apoptosis in human A375 cells assessed as live cells at 1 uM after 48 hrs by Annexin V-FITC/propidium iodide staining based flow cytometry (reference value: 93.6%); type: functional
# A-375 [3] = test: Induction of apoptosis in human A375 cells assessed as early apoptotic cells at 1 uM after 48 hrs by Annexin V-FITC/propidium iodide staining based flow cytometry (reference value: 1.13%); type: functional
# A-375 [4] = test: Induction of apoptosis in human A375 cells assessed as live cells at 2 uM after 48 hrs by Annexin V-FITC/propidium iodide staining based flow cytometry (reference value: 93.6%); type: functional
# A-375 [5] = test: Induction of apoptosis in human A375 cells assessed as early apoptotic cells at 2 uM after 48 hrs by Annexin V-FITC/propidium iodide staining based flow cytometry (reference value: 1.13%); type: functional
# B16-F10 [6] = test: Induction of apoptosis in mouse B16F10 cells assessed as live cells at 1 uM after 48 hrs by Annexin V-FITC/propidium iodide staining based flow cytometry (reference value: 97.6%); type: functional
# B16-F10 [7] = test: Induction of apoptosis in mouse B16F10 cells assessed as necrotic cells at 1 uM after 48 hrs by Annexin V-FITC/propidium iodide staining based flow cytometry (reference value: 1.86%); type: functional
# A-375 [8] = test: Induction of apoptosis in human A375 cells after 48 hrs by Annexin V-FITC/propidium iodide staining based flow cytometry; type: functional, cell-based
# A-375 [9] = test: Induction of apoptosis in human A375 cells assessed as upregulation of activated caspase-3 protein expression at 0.5 to 4 uM after 48 hrs by Western blot analysis; type: functional, cell-based
# Outline: (§1)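 Cells treated with compound at different concentrations (0.5-4 μM) for 48 h. Lysates probed by Western blot for cleaved PARP, active caspase-3, Bax and p53.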
# B16-F10 [10] = test: Induction of apoptosis in mouse B16F10 cells assessed as upregulation of cleaved PARP expression at 0.5 to 4 uM after 48 hrs by Western blot analysis; type: functional, cell-based; outline: as §1
# B16-F10 [11] = test: Induction of apoptosis in mouse B16F10 cells assessed as upregulation of activated caspase-3 protein expression at 0.5 to 4 uM after 48 hrs by Western blot analysis; type: functional, cell-based; outline: as §1
# B16-F10 [12] = test: Anti-invasive activity against mouse B16F10 cells at 0.25 uM after 24 hrs by matrigel invasion assay; type: functional, cell-based
# Outline: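 Cells seeded in the upper chamber of a transwell with a Matrigel-precoated filter, incubated with compound (0.25 μM) for 24 h. Invaded cells imaged and counted against an untreated control. Mean ± sd, n = 3, two-way ANOVA.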
# A-375 [13] = test: Inhibition of tumor sphere formation ability of human A375 cells at 0.25 to 0.5 uM pretreated for 48 hrs followed by cell culture for 7 days; type: functional, cell-based
# Outline: (§2)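 A375 or B16F10 cells pretreated with or without compound for 48 h, collected and replated on ultra-low attachment surfaces; after 7 days of culture, sphere number and size scored; mean ± sd, n = 3, two-way ANOVA.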
# B16-F10 [14] = test: Inhibition of tumor sphere formation ability of mouse B16F10 cells at 0.25 to 0.5 uM pretreated for 48 hrs followed by cell culture for 7 days; type: functional, cell-based; outline: as §2
# B16-F10 [15] = test: Inhibition of ALDH+ subpopulation of mouse B16F10 cells assessed as ALDH+ cells at 0.25 after 48 hrs by flow cytometry (reference value: 26.7%); type: functional; design: scale not given: the % may be the effect or the level left
# A-375 [16] = test: Inhibition of CD133+ sub-population of human A375 cells assessed as CD133+ cells at 0.25 after 48 hrs by flow cytometry (reference value: 4.54%); type: functional; design: scale not given: the % may be the effect or the level left
# A-375 [17] = test: Inhibition of CD133+ sub-population of human A375 cells assessed as CD133+ cells at 0.5 after 48 hrs by flow cytometry (reference value: 4.54%); type: functional; design: scale not given: the % may be the effect or the level left
# B16-F10 [18] = test: Inhibition of CD133+ sub-population of mouse B16F10 cells assessed as CD133+ cells at 0.25 after 48 hrs by flow cytometry (reference value: 7.23%); type: functional; design: scale not given: the % may be the effect or the level left
# B16-F10 [19] = test: Inhibition of CD133+ sub-population of mouse B16F10 cells assessed as CD133+ cells at 0.5 after 48 hrs by flow cytometry (reference value: 7.23%); type: functional; design: scale not given: the % may be the effect or the level left
# Homo sapiens = organism: Homo sapiens; test: Inhibition of Wnt/beta-catenin signaling pathway in human A375 cells assessed as reduction in c-Myc protein expression after 48 hrs by Western blot analysis; type: cell-based
# Outline: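 A375 cells exposed to compound at several concentrations for 48 h; lysates immunoblotted for STAT3, p-STAT3, β-catenin and c-Myc.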
# B16-F10 [20] = test: Induction of apoptosis in mouse B16F10 cells assessed as upregulation of Bax expression after 48 hrs by Western blot analysis
# B16-F10 [21] = test: Induction of apoptosis in mouse B16F10 cells assessed as upregulation of p53 expression after 48 hrs by Western blot analysis
smiles,measurement,setting,value
CC[C@H](C)[C@H](NC(=O)OCc1ccccc1)C(=O)N[C@@H](CC(C)C)C(=O)N[C@@H](CC(C)C)C(=O)N[C@@H](C)/C=C/C(=O)N1C(=O)C=C(OC)[C@@H]1C(C)C,IC50,MCF7,2540 nM
same,IC50,MDA-MB-231,922 nM
same,IC50,4T1,946 nM
same,IC50,PANC-1,435 nM
same,IC50,A549,4660 nM
same,inhibition,A-375 [1],Active
same,Activity,A-375 [2],97.9%
same,Activity,A-375 [3],3.49%
same,Activity,A-375 [4],79.3%
same,Activity,A-375 [5],9.68%
same,Activity,B16-F10 [6],85%
same,Activity,B16-F10 [7],1.37%
same,Activity,A-375 [8],Dose-dependent effect
same,Activity,A-375 [9],Active
same,Activity,B16-F10 [10],Active
same,Activity,B16-F10 [11],Active
same,Activity,B16-F10 [12],Active
same,inhibition,A-375 [13],Active
same,inhibition,B16-F10 [14],Active
same,Activity,B16-F10 [15],17.6%
same,Activity,A-375 [16],1.25%
same,Activity,A-375 [17],0.867%
same,Activity,B16-F10 [18],2.31%
same,Activity,B16-F10 [19],1.7%
same,inhibition,Homo sapiens,Dose-dependent effect
same,Bax upregulation,B16-F10 [20],Dose-dependent effect
same,p53 upregulation,B16-F10 [21],Dose-dependent effect
